The list is not random: actives were taken first. Their share in the collection is about 3.7%.
hERG protect – compounds protecting human hERG from proarrhythmic drug block; Q12809; CHO-hERG, FluxOR thallium flux, dofetilide IC70 present; activation (rescue from dofetilide block), less the hit threshold, % at 10 µM; 310,000 tested, 0.51% active;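 active = activation above the mean of controls blocked by dofetilide plus 5 SD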;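 also: thallium influx through hERG after potassium depolarization seen as dye fluorescence rise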
Kir21 block – blocks the mouse Kir2.1 inward-rectifier potassium channel; P35561; HEK293-Kir2.1, FluxOR thallium flux fluorescence; hits give low values; B-score at 10 µM; 310,000 tested, 0.85% active; AID 1672;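 active = fluorescence ratio B-score at or below minus 3 SD of library scores, with starting-brightness B-score within 2 SD, cut at about -4.2 in these data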;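 also: channel flux triggered by added potassium and thallium sulfate stimulus; B-score of peak minus minimum fluorescence over baseline after thallium stimulus; more negative B-score means stronger Kir2.1 block with less thallium influx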
KCNQ1 act – potentiators or activators of human KCNQ1 potassium channel; P51787; CHO-K1 KCNQ1, thallium flux FluxOR fluorescence; hits give high values; B-score at 10 µM; 310,000 tested, 0.35% active; AID 2648;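 active = fluorescence ratio B-score, a plate-corrected score, at least three library SD, with initial intensity B-score within 5 SD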
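Medium – assay buffer, equal DMSO in all wells · Material – CHO-K1 cell line with stable KCNQ1 potassium channel expression · Signal – kinetic FluxOR thallium fluorescence, 10-s 1-Hz baseline, 110-s post-stimulus read · Compound – single concentration per compound, DMSO matched to controls · Schedule – 37 °C overnight plating, 90-min dark dye load, 20-min compound pretreatment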
KCNQ1 block – blocks the human KCNQ1 potassium channel. CHO-K1 KCNQ1, FluxOR thallium flux fluorescence; hits give high values. P51787. 310,000 tested, 1.3% active. AID 2642. B-score at 10 µM;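 active = compounds whose thallium flux B-score, printed positive for inhibition, exceeds three library SD while starting fluorescence stays within three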;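 also: channel opened by potassium depolarization with thallium stimulus after 20 min compound exposure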
KCNK9 block – inhibitors of human KCNK9 two-pore domain potassium channel | HEK293 KCNK9, FluxOR thallium flux fluorescence; hits give low values | B-score at 10 µM | 310,000 tested, 1.2% active | AID 488922;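 active = ratio B-score over 3 SD below the library mean, with starting fluorescence within 5 SD of its mean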;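 also: negative B-score means less thallium flux so channel inhibition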
Target sequence (Q9NPC2 whole entry, looked up, the tested form may be a part): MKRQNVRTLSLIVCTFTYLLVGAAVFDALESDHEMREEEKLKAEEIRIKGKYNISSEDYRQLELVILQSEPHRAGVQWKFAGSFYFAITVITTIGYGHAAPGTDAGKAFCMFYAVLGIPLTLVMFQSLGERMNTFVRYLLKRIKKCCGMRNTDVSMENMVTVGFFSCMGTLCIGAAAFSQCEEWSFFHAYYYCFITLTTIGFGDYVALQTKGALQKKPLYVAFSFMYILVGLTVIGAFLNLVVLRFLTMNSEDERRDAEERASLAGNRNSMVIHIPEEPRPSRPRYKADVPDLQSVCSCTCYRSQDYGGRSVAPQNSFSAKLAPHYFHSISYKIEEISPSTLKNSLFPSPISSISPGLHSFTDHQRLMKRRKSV
KCNK3 inh – human KCNK3 channel inhibition, primary screen | O14649 | CHO-KCNK3 thallium flux, FluxOR fluorescence; hits give low values | B-score at 10 µM | 340,000 tested, 0.84% active | AID 602410;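 active = B-score under library mean minus 4 SD, starting fluorescence ratio at most library mean plus 5 SD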;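 also: more negative B-score means stronger inhibition of thallium flux through KCNK3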
The depositor's hits bear a star; i = inactive; / = no result shown.

SMILES | hERG protect | Kir21 block | KCNQ1 act | KCNQ1 block | KCNK9 block | KCNK3 inh
COc1ccc(NS(=O)(=O)c2cccc(C(=O)NNC(=O)CNC(=O)c3ccc(C)cc3)c2)cc1 | -12 | 0.25 | i | i | i | i
CCN1C(=O)/C(=C/N(C(C)=O)c2ccccc2)N(c2ccccc2)C1=S | -4 | -4.5* | i | i | i | i
CC(OC(=O)CCc1cc(C(C)(C)C)c(O)c(C(C)(C)C)c1)C(=O)NC1CC1 (centres undefined) | -17 | -4.3* | i | i | i | i
CN=C(C)/C(C(=O)OC)=C(/O)c1ccc(Cl)cc1Cl | -4 | -0.04 | i | i | i | i
O=C(/C=C/c1ccccc1)NC(=S)Nc1ccc(N2CCOCC2)c(Cl)c1 | -11 | 0.74 | i | i | i | i
CCCC[C@H]1C2=C3[C@@H](CC(C(=O)OC)=C[C@@H](C(=O)OC)[C@H]3C(C)(C)C2=O)n2c(=O)n(-c3ccccc3)c(=O)n21 | -8 | -0.85 | i | i | i | i
CC(C)C(CCN1C(=O)c2ccccc2C1=O)c1ccco1 (centres undefined) | -16 | -0.41 | i | i | i | i
CCN(CC(=O)NCc1ccc(Cl)cc1)C(=O)CSc1ccc(F)cc1 | -11 | -4.5* | i | i | i | i
COc1cccc(C=NCCCN=Cc2cccc(OC)c2O)c1O | 5.7* | -1.5 | i | i | i | i
Cc1c(C(=O)N2CCN(Cc3ccc4c(c3)OCO4)CC2)sc2ncnc(N3CCN(c4ccccc4)CC3)c12 | -17 | 1.2 | i | 7* | i | i
O=[N+]([O-])c1cccc(/C=N/Nc2cc(Cl)nc(-c3ccccc3)n2)c1 | -9 | 0.28 | i | 12* | i | -10*
O=c1c2ccccc2ncn1-c1cccc(Br)c1 | -1 | -1.1 | i | i | i | i
Oc1ccccc1-c1nc2c3ccccc3c3ccccc3c2[nH]1 | -3 | 0.23 | i | 6* | i | i
OCC1(CCc2ccccc2)CCN(Cc2ccc(OC(F)F)cc2)CC1 | -16 | -3 | i | i | i | i
CC(CCc1ccco1)N(C)S(=O)(=O)c1csc(C(N)=O)c1 (centres undefined) | -3 | -1 | i | i | i | i
Cc1oc(-c2cccc(Cl)c2)nc1CN1CCC(C(=O)NCc2ccco2)CC1 | -15 | 0.09 | i | i | i | i
CC1CCCN(CCCNC(=O)c2ccc(N3CCCC3=O)cc2)C1 (centres undefined) | -5 | 0.42 | i | i | i | i
Cc1ccc(C)c(NC(=O)CCC(=O)NNS(=O)(=O)c2ccc(Cl)cc2)c1 | / | / | / | / | / | i
CCCn1c(=O)c(C(=O)NCc2ccc3c(c2)OCO3)c(O)c2ccccc21 | -4 | 0.09 | i | 8* | i | i
CC1CCCCC1NC(=S)NC(=O)c1cccs1 (centres undefined) | 5.2* | 0.01 | 20* | i | i | i
O=C(Nc1cc(-c2ccccc2)sc1C(=O)O)c1cccc(F)c1 | -11 | 0.67 | i | 6* | i | i
COc1ccccc1Cn1c(/C=C/c2ccccc2)nc2ccccc21 | -7 | 1.1 | i | i | -7* | i
CC(C)CN1CCC(=O)N(CCOc2ccccc2)CC1 | -5 | -0.15 | i | i | i | i
CN(C)CCn1c(=O)n(-c2ccc(F)cc2)c(=O)c2c3c(sc21)CCCCC3 | -8 | 1.8 | i | i | i | i
Cc1cc(OCC(=O)Nc2ccccc2N2CCCCC2)ccc1C(C)C | -10 | -1.2 | i | i | i | i
COc1ccc(CNC(=O)CN(C)S(=O)(=O)c2ccc3c(c2)OCCO3)cc1OC | / | / | / | / | / | i
CC(C)c1ccc(NC2CCCN(C(=O)CCc3cn[nH]c3)C2)cc1 (centres undefined) | -2 | 0.01 | i | i | i | i
O=C(NCc1ccccc1)C(=O)Nc1nc(C23CC4CC(CC(C4)C2)C3)cs1 | 18* | -0.03 | 10* | i | i | i
CCc1ccc2nc(N=C(N)N)nc(C)c2c1 | -10 | -6.1* | i | i | i | i
CCOc1cccc(OCCOCCOc2ccccc2C(C)=O)c1 | -9 | -1 | i | i | i | i

Bioassay records (PubChem)
